Results collected from several papers.
Protocols differ between the studies behind these lines. pEC50, pIC50: −log10 of the molar value.

Compound | tested on | assay | system | setting | quantity | result
O=C1C(NCCc2ccc(O)cc2)=CC2=NCCc3c[nH]c1c32 | Babesia divergens | parasite growth, SYBR Green |  | 60 h, blood stage | pIC50 | 6.39
C#CCOc1ccc(/C=C/c2cc(OC)cc(OC)c2-c2cnnn2C(=O)NCCC)cc1 | RAW264.7 | NO release, inhibitor, Griess |  | 10 µM, LPS-stimulated | inhibition | 94.2%
N#Cc1c(-c2ccc(OCc3ccccc3)cc2)c(C(N)=O)c(N)n(N)c1=O | Enterobacter cloacae | microbial growth, well diffusion | ATCC23355 | 500 µg/mL | inhibition zone | 10 mm
Cc1ccc(-c2cc(C(F)(F)F)nn2-c2ccc(S(N)(=O)=O)cc2)cc1 | RAW264.7 | NO release, inhibitor, Griess |  | 10 µM, LPS-stimulated | inhibition | 35.2%
O=C(c1ccc(Oc2ccc(OCc3ccccc3)cc2)c([N+](=O)[O-])c1)C(Cl)Cl | NCI-H1299 | cell growth or viability, MTT |  | 2.5 µM | inhibition | 86.4%
CN(Cc1ccc(C(C)(C)C)cc1)Cc1cccc2ccccc12 | Trichophyton mentagrophytes | microbial growth, disc diffusion | ATCC18748 | 0.004 µg/mL, 72 h | inhibition zone | 34 mm
CC(=O)OCCCOc1ccc(C(=O)C(Cl)Cl)cc1[N+](=O)[O-] | NCI-H1299 | cell growth or viability, MTT |  | 2.5 µM | inhibition | 60.3%
CN(Cc1ccc(C2(C(F)(F)F)CC2)cc1)Cc1cccc2ccccc12 | Trichophyton mentagrophytes | microbial growth, disc diffusion | ATCC18748 | 0.512 µg/mL, 72 h | inhibition zone | ≥ 55 mm
O=C1CC[C@@H](COc2ccc(C(=O)C(Cl)Cl)cc2[N+](=O)[O-])N1 | NCI-H1299 | cell growth or viability, MTT |  | 2.5 µM | inhibition | 94.7%
C=CC(=O)NC1CCN(c2ncc3ncnc(Nc4ccc(Oc5ccc6c(c5)ncn6C)c(C)c4)c3n2)CC1 | NCI-H1437 | cell growth or viability |  |  | pEC50 | 5.30
O=C(c1ccccc1)c1ccc(Oc2ccc(C(=O)C(Cl)Cl)cc2[N+](=O)[O-])cc1 | NCI-H1299 | cell growth or viability, MTT |  | 2.5 µM | inhibition | 85.3%
CC#CCOc1ccc(/C=C/c2cc(OC)cc(OC)c2-c2cnnn2C(=O)NC(C)C)cc1 | RAW264.7 | NO release, inhibitor, Griess |  | 10 µM, LPS-stimulated | inhibition | 78.7%
